In ChEMBL document CHEMBL2311423, “Novel carbocyclic nucleoside analogs suppress glomerular mesangial cells proliferation and matrix protein accumulation through ROS-dependent mechanism in the diabetic milieu” (Bioorg Med Chem Lett, 2013):
The source made the active and inactive calls. No cut-off for these calls is given here.

Experiments:
Type in all cases: functional
[1] = Antidiabetic nephropathic activity in rat glomerular mesangial cells assessed as reduction of high-glucose induced fibronectin expression at 10 uM treated 12 to 24 hrs after serum-deprivation measured after 24 hrs by Western blot analysis relative to beta-actin expression
[2] = Antidiabetic nephropathic activity in rat glomerular mesangial cells assessed as reduction of high-glucose induced fibronectin expression at 1 uM treated 12 to 24 hrs after serum-deprivation measured after 24 hrs by Western blot analysis relative to beta-actin expression
[3] = Antidiabetic nephropathic activity in rat glomerular mesangial cells assessed as reduction of high-glucose induced NADPH-dependent ROS production by measuring NADPH oxidase activity at 1 uM treated 12 after serum-deprivation measured after 24 hrs by DHE staining
How it was run: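 Rat glomerular mesangial cells serum-deprived 12 h, then given high glucose (25 mM) for 24 h with or without compound. NADPH-dependent superoxide generation (NADPH oxidase activity) measured in parallel with DHE staining. Superoxide expressed as relative light units per mg protein.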

[4] = species on record: Rattus norvegicus; experiment: Antidiabetic nephropathic activity in rat glomerular mesangial cells assessed as reduction of high-glucose induced cell proliferation at 1 to 10 uM treated 12 after serum-deprivation measured after 24 hrs by MTT assay
How it was run: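 Rat glomerular mesangial cells serum-deprived 12 h, then given high glucose (25 mM) for 24 h with or without compound at different concentrations. Proliferation read by MTT assay after 24 h, compared against normal-glucose cells.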

## CC(=O)OC[C@@H]1CC(n2cc(C)c(=O)n(C(=O)c3ccccc3)c2=O)C[C@H]1COC(C)=O (racemic)
[1]
  Activity: 53 a.u.
[2]
  Activity: 59 a.u.

## CC(=O)OC[C@@H]1CC(n2ccc(=O)n(C(=O)c3ccccc3)c2=O)C[C@H]1COC(C)=O (racemic)
[1]
  Activity: 52 a.u.
[2]
  Activity: 55 a.u.

## CCOC(=O)[C@@H]1CC(n2cc(C)c(=O)n(C(=O)c3ccccc3)c2=O)C[C@H]1C(=O)OCC (racemic)
[1]
  Activity: 20 a.u.
[2]
  Activity: 25 a.u.
[3]
  Activity: Active
[4]
  Activity: Active

## CCOC(=O)[C@H]1C[C@H](n2cc(C)c(=O)n(C(=O)c3ccccc3)c2=O)C[C@H]1C(=O)OCC
[1]
  Activity: 66 a.u.
[2]
  Activity: 68 a.u.

## CCOC(=O)[C@@H]1CC(n2ccc(=O)n(C(=O)c3ccccc3)c2=O)C[C@H]1C(=O)OCC (racemic)
[1]
  Activity: 60 a.u.
[2]
  Activity: 67 a.u.

## CC(=O)OC[C@@H]1C[C@@H](n2ccc(=O)n(C(=O)c3ccccc3)c2=O)C[C@@H]1COC(C)=O
[1]
  Activity: 57 a.u.
[2]
  Activity: 64 a.u.

## CCOC(=O)[C@H]1C[C@H](n2ccc(=O)n(C(=O)c3ccccc3)c2=O)C[C@H]1C(=O)OCC
[1]
  Activity: 20 a.u.
[2]
  Activity: 26 a.u.
[3]
  Activity: Active
[4]
  Activity: Active

## CC(=O)OC[C@@H]1C[C@@H](n2cc(C)c(=O)n(C(=O)c3ccccc3)c2=O)C[C@@H]1COC(C)=O
[1]
  Activity: 40 a.u.
[2]
  Activity: 65 a.u.
